In ChEMBL document CHEMBL2034900, “Dual-target virtual screening by pharmacophore elucidation and molecular shape filtering” (ACS Med Chem Lett, 2012):
Activity calls are given as the source filed them. The rule behind the calls is not given here.

Experiments:
[1] = target: T1, Polyunsaturated fatty acid 5-lipoxygenase (Homo sapiens, UniProt P09917); assay: Inhibition of recombinant 5-lipoxygenase expressed in Escherichia coli BL21 using arachidonic acid as substrate incubated for 15 mins prior to substrate addition measured after 10 mins by HPLC analysis
T1 sequence (P09917 whole entry): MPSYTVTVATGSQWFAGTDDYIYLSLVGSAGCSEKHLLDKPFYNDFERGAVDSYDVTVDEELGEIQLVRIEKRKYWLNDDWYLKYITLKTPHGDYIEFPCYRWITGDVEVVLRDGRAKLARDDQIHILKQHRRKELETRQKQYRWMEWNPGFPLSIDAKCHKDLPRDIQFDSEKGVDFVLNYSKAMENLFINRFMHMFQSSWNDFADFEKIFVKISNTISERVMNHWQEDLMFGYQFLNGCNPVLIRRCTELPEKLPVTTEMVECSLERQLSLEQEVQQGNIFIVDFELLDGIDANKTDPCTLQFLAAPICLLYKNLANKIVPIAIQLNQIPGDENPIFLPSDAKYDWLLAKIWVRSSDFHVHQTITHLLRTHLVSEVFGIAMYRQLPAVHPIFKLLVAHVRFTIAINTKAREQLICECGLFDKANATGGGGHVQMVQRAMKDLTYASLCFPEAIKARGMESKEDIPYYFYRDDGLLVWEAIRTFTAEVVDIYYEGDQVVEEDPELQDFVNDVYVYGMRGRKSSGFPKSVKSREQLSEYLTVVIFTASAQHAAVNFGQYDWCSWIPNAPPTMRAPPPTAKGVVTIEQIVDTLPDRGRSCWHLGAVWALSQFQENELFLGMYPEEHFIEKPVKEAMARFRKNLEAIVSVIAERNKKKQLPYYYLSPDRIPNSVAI
How it was run: (§1)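 Compounds were first tested at 30 μM, and IC50 values were determined only for those giving at least 50% inhibition. The 5-LO assay was cell-free with HPLC read-out, and the sEH assay used a fluorescence read-out.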

[2] = target: T2, Bifunctional epoxide hydrolase 2 (Homo sapiens, UniProt P34913); assay: (§2) Inhibition of soluble epoxide hydrolase using (3-Phenyl-oxiranyl)-acetic acid cyano-(6-methoxy-naphthalen-2-yl)-methyl ester) as substrate incubated for 15 mins prior to substrate addition measured every min for 15 mins by fluorometry; how it was run: as §1
T2 sequence (P34913 whole entry): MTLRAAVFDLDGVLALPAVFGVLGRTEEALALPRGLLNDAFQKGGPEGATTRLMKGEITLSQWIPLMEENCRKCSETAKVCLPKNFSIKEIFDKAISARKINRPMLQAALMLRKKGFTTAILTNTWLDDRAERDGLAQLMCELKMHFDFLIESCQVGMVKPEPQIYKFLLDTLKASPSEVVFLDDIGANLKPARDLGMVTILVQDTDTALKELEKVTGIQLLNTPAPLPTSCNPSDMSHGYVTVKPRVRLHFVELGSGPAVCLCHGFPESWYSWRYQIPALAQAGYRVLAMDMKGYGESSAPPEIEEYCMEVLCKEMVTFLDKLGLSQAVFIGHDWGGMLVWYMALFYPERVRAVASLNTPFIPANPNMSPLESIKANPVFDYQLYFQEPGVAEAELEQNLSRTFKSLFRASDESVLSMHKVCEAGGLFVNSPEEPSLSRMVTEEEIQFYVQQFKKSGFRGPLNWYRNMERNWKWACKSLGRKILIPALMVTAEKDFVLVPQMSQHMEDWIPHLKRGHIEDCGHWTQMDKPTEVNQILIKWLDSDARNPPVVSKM

[3] = target: T3, Bifunctional epoxide hydrolase 2 (Homo sapiens) (UniProt P34913); assay: as §2; how it was run: as §1
T3 sequence (whole entry): T2 sequence (P34913 whole entry)

Structure (SMILES): CC(C)CC(=O)Nc1nc2c(s1)CCc1ccccc1-2
- IC50 [1]: 16 µM

Structure (SMILES): Cn1nnc2cc(NC(=O)NCCC3=CCCCC3)ccc21
- IC50 [2]: 0.47 µM

Structure (SMILES): COc1cccc(CNc2nc3ccccc3n2C)c1O
- IC50 [1]: 7.6 µM
- inhibition [3]: inactive

Structure (SMILES): COc1ccc(NC(=O)c2cccc(-n3cnnn3)c2)cc1
- IC50 [2]: 1.6 µM

Structure (SMILES): COc1ccc(-c2nc3cc(C)ccc3[nH]2)cc1OC
- IC50 [1]: 36 µM
- IC50 [2]: 3.5 µM

Structure (SMILES): COc1ccc(-c2nc3cc(C)ccc3o2)cc1OC
- IC50 [1]: 2.7 µM
- inhibition [3]: inactive

Structure (SMILES): COc1ccc(CC(=O)Nc2ccc(C)cc2)cc1OC
- IC50 [2]: 21 µM

Structure (SMILES): CN(C)c1ccc(-n2nc3ccc4ccccc4c3n2)cc1
- IC50 [1]: 2.2 µM

Structure (SMILES): COc1ccc(/C=N/Nc2nc3ccccc3[nH]2)cc1OC
- IC50 [1]: 8.1 µM
